The record followed here is ChEMBL document CHEMBL1154420, “Role of a qnr-like gene in the intrinsic resistance of Enterococcus faecalis to fluoroquinolones” (2007).

Assay [1] concerns Staphylococcus aureus. The assay is described as follows: Antibacterial activity against Staphylococcus aureus RN4220 containing ORI23::qnr-cat promoter mutant by twofold dilution method. It counts as functional. Summed up: (§1)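 Heterologous hosts carrying pORI23 or pORI23::qnr-cat (cat reporter downstream of qnr); MICs of ofloxacin, ciprofloxacin, levofloxacin, sparfloxacin and moxifloxacin by standard twofold dilution. Transformants selected on erythromycin 500 μg/ml plus chloramphenicol 20 μg/ml (E. coli DH10B) or erythromycin 5 μg/ml plus chloramphenicol 5 μg/ml (S. aureus, L. lactis). Blood-supplemented agar for L. lactis.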

Assay [2] deals with Enterococcus faecalis. The assay is described as follows: Antibacterial activity against Enterococcus faecalis JH2-2-omega-pG1KT mutant with inactivated qnr gene by broth microdilution method. In kind it is functional. Background: Dilution methods test growth across graded concentrations, often in twofold steps.
Assay [3] deals with Enterococcus faecalis. The experiment in a line: Antibacterial activity against Enterococcus faecalis JH2-2 by broth microdilution method. In kind it is functional.
Assay [4] concerns Lactococcus lactis. The assay is described as follows: Antibacterial activity against Lactococcus lactis IL-1419 containing ORI23 promoter by twofold dilution method. In kind it is functional. Summed up: (§2)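 Heterologous-expression MIC by standard twofold dilution; L. lactis IL-1419 transformed with pORI23 vector or pORI23::qnr-cat by electroporation, selected on erythromycin 5 μg/ml plus chloramphenicol 5 μg/ml; routine growth at 37°C on TS agar with 10% horse blood.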

The test system of assay [5] is Enterococcus faecalis. The experiment in a line: Antibacterial activity against Enterococcus faecalis JH2-2-omega-pG1KT/pORI23::qnr-cat mutant with qnr gene complementation by broth microdilution method. In kind it is functional.
Assay [6] relates to Escherichia coli. The experiment in a line: Antibacterial activity against Escherichia coli DH10B containing ORI23::qnr-cat promoter mutant by twofold dilution method. It counts as functional. To be noted: K-12 substr. DH10B. Summed up:
as §1

The test system of assay [7] is Enterococcus faecalis. The experiment in a line: Antibacterial activity against Enterococcus faecalis JH2-2-delta-pG1KT mutant by broth microdilution method. In kind it is functional.
Assay [8] relates to Enterococcus faecalis. The experiment in a line: Antibacterial activity against Enterococcus faecalis JH2-2 containing ORI23::qnr-cat promoter mutant overexpressing qnr by broth microdilution method. In kind it is functional.
Assay [9] concerns Lactococcus lactis. The assay is described as follows: Antibacterial activity against Lactococcus lactis IL-1419 by twofold dilution method. It counts as functional. Summed up:
as §2

Assay [10] relates to Enterococcus faecalis. The experiment in a line: Antibacterial activity against Enterococcus faecalis JH2-2 containing ORI23 promoter by broth microdilution method. It counts as functional. Summed up:
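Broth microdilution MIC in Mueller-Hinton broth per CA-SFM, three independent experiments; JH2-2 host carrying pORI23 vector. Narrow dilution series: ofloxacin 1–128 μg/ml (1, 1.5, 2 … 8, 16, 32, 64, 128), ciprofloxacin 0.5–64 μg/ml (0.5, 0.75, 1 … 4, 8, 16, 32, 64). Growth at 37°C.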

Assay [11] concerns Lactococcus lactis. The assay is described as follows: Antibacterial activity against Lactococcus lactis IL-1419 containing ORI23::qnr-cat promoter mutant by twofold dilution method. It counts as functional. Summed up:
as §1

The test system of assay [12] is Staphylococcus aureus. The assay is described as follows: Antibacterial activity against Staphylococcus aureus RN4220 by twofold dilution method. In kind it is functional. Summed up:
as §1

For assay [13], the system named is Staphylococcus aureus. The assay is described as follows: Antibacterial activity against Staphylococcus aureus RN4220 containing ORI23 promoter by twofold dilution method. It counts as functional. Summed up:
as §1

Assay [14] concerns Escherichia coli. The experiment in a line: Antibacterial activity against Escherichia coli DH10B containing ORI23 promoter by twofold dilution method. In kind it is functional. The conditions noted are these: K-12 substr. DH10B. Summed up: as §1
In assay [15] the test system is Escherichia coli. The assay is described as follows: Antibacterial activity against Escherichia coli DH10B by twofold dilution method. In kind it is functional. The conditions noted are these: K-12 substr. DH10B. Summed up: as §1
The subject of assay [16] is Enterococcus faecalis. The assay is described as follows: microbe, parasite or virus in culture. To be noted: ATCC 29212.
Assay [17] deals with Escherichia coli. The experiment in a line: Inhibition of Escherichia coli DNA gyrase-mediated Escherichia coli pBR322 DNA supercoiling at 1 ug/mL in presence of 0.9 uM histidine6-tagged Enterococcus faecalis qnr protein preincubated before compound administration by agarose gel electrophoresis. Summed up: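 Dialyzed C-terminal His6-tagged Qnr (from E. coli BL21(DE3), IPTG 1 mM, Ni-NTA purified, 0.9 μM) preincubated with E. coli gyrase 1 h at 25°C before drug; then 1 U gyrase, 0.5 μg relaxed pBR322, buffer with 1 mM ATP, pH 7.5, 37°C 30 min; readout by 1% agarose gel, ethidium bromide.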

In assay [18] the test system is Escherichia coli. The experiment in a line: Inhibition of Escherichia coli DNA gyrase-mediated Escherichia coli pBR322 DNA supercoiling at 1 ug/mL by agarose gel electrophoresis. Summed up: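 Supercoiling assay: 1 U purified E. coli gyrase with 0.5 μg relaxed pBR322 in 35 mM Tris-HCl pH 7.5, 24 mM KCl, 4 mM MgCl2, 2 mM DTT, 1.8 mM spermidine, 1 mM ATP, 6.5% glycerol, 0.1 mg/ml albumin; drug incubated 1 h 25°C then 30 min 37°C; topoisomers resolved on 1% agarose, ethidium bromide, 16 h at 3.5 V/cm.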

Converted amounts (≈) assume the structure as drawn. The source made the active and inactive calls. The calls are words filed in the database; no cut-off is given here.

In the case of `O=C(O)c1cn(C2CC2)c2cc(N3CCNCC3)c(F)cc2c1=O` [CIPROFLOXACIN], the MIC was found to be 2 µg/mL (≈ 6.04 µM) against Staphylococcus aureus [1]; 0.75 µg/mL (≈ 2.26 µM) in the assay with Enterococcus faecalis [2]; 1.5 µg/mL (≈ 4.53 µM) against Enterococcus faecalis [3]; 2 µg/mL (≈ 6.04 µM) against Lactococcus lactis [4]; 8 µg/mL (≈ 24.1 µM) in the assay on Enterococcus faecalis [5]; 0.032 µg/mL (≈ 0.0966 µM) against Escherichia coli [6]. Further, the MIC was found to be 1.75 µg/mL (≈ 5.28 µM) against Enterococcus faecalis [7], 8 µg/mL (≈ 24.1 µM) in the assay with Enterococcus faecalis [8], 2 µg/mL (≈ 6.04 µM) in the assay with Lactococcus lactis [9] and 2 µg/mL (≈ 6.04 µM) with Enterococcus faecalis [10].
Take `C[C@H]1COc2c(N3CCN(C)CC3)c(F)cc3c(=O)c(C(=O)O)cn1c23.C[C@H]1COc2c(N3CCN(C)CC3)c(F)cc3c(=O)c(C(=O)O)cn1c23.O` [LEVOFLOXACIN]: the MIC in the assay on Staphylococcus aureus [1] came out at 1 µg/mL; against Lactococcus lactis [11], 2 µg/mL; in the assay with Lactococcus lactis [4] it was 0.5 µg/mL; in the assay with Escherichia coli [6], 0.125 µg/mL; against Lactococcus lactis [9], 0.5 µg/mL; against Staphylococcus aureus [12], 0.25 µg/mL. The compound also gave an MIC in the assay on Staphylococcus aureus [13] of 0.25 µg/mL.
As to `COc1c(N2C[C@@H]3CCCN[C@@H]3C2)c(F)cc2c(=O)c(C(=O)O)cn(C3CC3)c12` [MOXIFLOXACIN], the MIC against Staphylococcus aureus [1] was 0.25 µg/mL (≈ 0.623 µM); in the assay with Lactococcus lactis [11] it was 1 µg/mL (≈ 2.49 µM); in the assay with Escherichia coli [14] it was 0.002 µg/mL (≈ 0.00498 µM); against Lactococcus lactis [4], 0.25 µg/mL (≈ 0.623 µM); in the assay on Escherichia coli [6] it was 0.032 µg/mL (≈ 0.0797 µM); with Escherichia coli [15], 0.002 µg/mL (≈ 0.00498 µM). The compound also showed an MIC in the assay on Lactococcus lactis [9] of 0.25 µg/mL (≈ 0.623 µM).
For `CC1COc2c(N3CCN(C)CC3)c(F)cc3c(=O)c(C(=O)O)cn1c23` (centres undefined) [OFLOXACIN], the MIC in the assay on Staphylococcus aureus [1] was 2 µg/mL (≈ 5.53 µM); with Enterococcus faecalis [16], 2 µg/mL (≈ 5.53 µM); in the assay on Enterococcus faecalis [2], 1.5 µg/mL (≈ 4.15 µM); in the assay on Enterococcus faecalis [3], 3 µg/mL (≈ 8.3 µM); against Lactococcus lactis [11], 4 µg/mL (≈ 11.1 µM); in the assay on Lactococcus lactis [4], 1 µg/mL (≈ 2.77 µM). Further, the MIC against Enterococcus faecalis [5] was determined as 32 µg/mL (≈ 88.6 µM); against Escherichia coli [6], 0.125 µg/mL (≈ 0.346 µM); against Enterococcus faecalis [7], 3 µg/mL (≈ 8.3 µM); with Enterococcus faecalis [8] it was 32 µg/mL (≈ 88.6 µM); against Lactococcus lactis [9], 1 µg/mL (≈ 2.77 µM); against Staphylococcus aureus [12], 0.5 µg/mL (≈ 1.38 µM). In addition, the MIC in the assay with Enterococcus faecalis [10] was 3.5 µg/mL (≈ 9.69 µM); in the assay with Staphylococcus aureus [13] it was 0.5 µg/mL (≈ 1.38 µM). Moreover, the outcome in the assay on Escherichia coli [17] was inactive. The outcome in the assay on Escherichia coli [18] was Active.
For `C[C@@H]1CN(c2c(F)c(N)c3c(=O)c(C(=O)O)cn(C4CC4)c3c2F)C[C@H](C)N1` [SPARFLOXACIN], the MIC stood at 1 µg/mL (≈ 2.55 µM) in the assay with Staphylococcus aureus [1]; 4 µg/mL (≈ 10.2 µM) in the assay with Lactococcus lactis [11]; 0.004 µg/mL (≈ 0.0102 µM) with Escherichia coli [14]; 0.5 µg/mL (≈ 1.27 µM) against Lactococcus lactis [4]; 0.064 µg/mL (≈ 0.163 µM) in the assay on Escherichia coli [6]; 0.002 µg/mL (≈ 0.0051 µM) against Escherichia coli [15]. Further, the MIC against Lactococcus lactis [9] came out at 0.5 µg/mL (≈ 1.27 µM); in the assay with Staphylococcus aureus [12], 0.125 µg/mL (≈ 0.319 µM); against Staphylococcus aureus [13] it was 0.125 µg/mL (≈ 0.319 µM).
